≈ marks a conversion by molar mass, not a printed value.
Key:
WI-38 VA13 = experiment: Cytotoxicity against tumorigenic cell line WI-38 VA-13 subline 2RA (VA-13);no cytotoxicity against parental cell line WI-38; assay type: functional, cell-based; settings: Homo sapiens
Mus musculus [1] = experiment: In vivo percent inhibitory effect on tumor growth after 11 days against mouse Lewis lung carcinoma xenograft model (LLC) at the dose of 40 mg/kg/shot; (Schedule day=1,4,7); assay type: functional; settings: 264 h, read-out: TGI
Method in brief: (§1)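 Mouse Lewis lung carcinoma was inoculated subcutaneously into BDF1 female mice (n = 6) on day 0. Dosing was iv in 10% DMA/10% HCO60 (polyoxyethylene hydrogenated castor oil 60)/80% saline on the stated schedule. Tumor growth inhibition (%) was based on tumor volume at day 11, with significance by t test (p < 0.05).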

Mus musculus [2] = organism: Mus musculus; experiment: Half life time in plasma (concentration); assay type: functional, organism-based
Method in brief: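 Plasma levels were measured in BDF1 female mice after iv administration at 10 mg/kg, with n = 2 and the mean concentration–time profile reported. The plasma half-life was derived from these profiles.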

Mus musculus [3] = experiment: In vivo percent inhibitory effect on tumor growth after 11 days against mouse Lewis lung carcinoma xenograft model (LLC) at the dose of 5 mg/kg/shot; (Schedule day=1,4,7); assay type: functional; settings: 264 h, read-out: TGI; method in brief: as §1
Mus musculus [4] = experiment: Half life time in plasma at a single iv dose of 10 mg/kg
Mus musculus [5] = experiment: In vivo percent inhibitory effect on tumor growth after 11 days against mouse Lewis lung carcinoma xenograft model (LLC) at the dose of 20 mg/kg/shot; (Schedule day=1); assay type: functional; settings: 264 h, read-out: TGI; method in brief: as §1

| Compound | EC50 (WI-38 VA13) [µg/mL] | further results |
| --- | --- | --- |
| O=C(Nc1ccc2nc(NCC3CCCCC3)sc2c1)c1c(Cl)cccc1Cl | 4.3 (≈ 9.9 µM) | – |
| O=C(Nc1ccc2nc(NC(=O)C3CCCCC3)sc2c1)c1ccccc1Cl | 0.025 (≈ 0.0604 µM) | – |
| Cc1cccc(C)c1NC(=O)Nc1ccc2nc(NC(=O)C3CCCCC3)sc2c1 | 0.56 (≈ 1.33 µM) | – |
| Cn1ncc([N+](=O)[O-])c1C(=O)Nc1ccc2nc(NC(=O)C3CCCCC3)sc2c1 | 0.026 (≈ 0.0607 µM) | inhibition in vivo at 40 mg/kg (Mus musculus [1]): 15% |
| CCCCCNc1nc2ccc(NC(=O)c3c(Cl)cccc3Cl)cc2s1 | 0.27 (≈ 0.661 µM) | – |
| O=C(Nc1ccc2nc(NC(=O)C3CCCCC3)sc2c1)c1c(Cl)cccc1Cl | 0.015 (≈ 0.0335 µM) | T1/2 (Mus musculus [2]): 1.1 h; inhibition in vivo at 40 mg/kg (Mus musculus [1]): 35% |
| Cc1ccc(F)cc1S(=O)(=O)Nc1ccc2nc(NC(=O)C3CCCCC3)sc2c1 | 0.7 (≈ 1.56 µM) | – |
| Cc1[nH][n+](C)c(C)c1C(=O)Nc1ccc2nc(NC(=O)C3CCCCC3)sc2c1 | 0.012 | – |
| C=CCOC(=O)Nc1ccc2nc(NC(=O)C3CCCCC3)sc2c1 | 0.58 (≈ 1.61 µM) | – |
| CC(=O)Nc1ccc2nc(NC(=O)C3CCCCC3)sc2c1 | 2.7 (≈ 8.51 µM) | – |
| O=C(Nc1ccc2nc(NC(=O)C3CCCCC3)sc2c1)c1ccc(Cl)cc1Cl | > 4 | – |
| Cc1nc(C)c(C(=O)Nc2ccc3nc(NC(=O)C4CCCCC4)sc3c2)s1 | 0.39 (≈ 0.941 µM) | – |
| CC(C)OC(=O)Nc1nc2ccc(NC(=O)c3c(Cl)cccc3Cl)cc2s1 | 0.0026 (≈ 0.00613 µM) | – |
| O=C(Nc1ccc2nc(NC(=O)C3CCCCC3)sc2c1)c1ccccc1C(F)(F)F | 0.024 (≈ 0.0536 µM) | – |
| O=C(Nc1ccc2nc(NC(=O)C3CCCCC3)sc2c1)c1c(F)cccc1C(F)(F)F | 0.032 (≈ 0.0687 µM) | – |
| N#Cc1cccc(C(=O)Nc2ccc3nc(NC(=O)C4CCCCC4)sc3c2)c1 | 0.52 (≈ 1.29 µM) | – |
| O=C(Nc1ccc2nc(NC(=O)C3CCCCC3)sc2c1)c1cccc(F)c1 | 0.64 (≈ 1.61 µM) | – |
| NCCC(=O)Nc1nc2ccc(NC(=O)c3c(Cl)cccc3Cl)cc2s1 | 5.3 (≈ 12.9 µM) | – |
| CC(C)NC(=O)Nc1nc2ccc(NC(=O)c3c(Cl)cccc3Cl)cc2s1 | 0.03 (≈ 0.0709 µM) | – |
| Cc1ccccc1C(=O)Nc1ccc2nc(NC(=O)C3CCCCC3)sc2c1 | 0.085 (≈ 0.216 µM) | – |
| CC(C)CC(=O)Nc1nc2ccc(NC(=O)c3c(Cl)cccc3Cl)cc2s1 | 0.012 (≈ 0.0284 µM) | – |

| Compound | EC50 (WI-38 VA13) [µg/mL] | further results |
| --- | --- | --- |
| CCOC(=O)Nc1nc2cc(NC(=O)c3c(Cl)cccc3Cl)ccc2s1 | 2.5 (≈ 6.09 µM) | – |
| COc1ccc(C(=O)Nc2ccc3nc(NC(=O)C4CCCCC4)sc3c2)cc1 | 4.9 (≈ 12 µM) | – |
| O=C(NCc1ccccc1)Nc1nc2ccc(NC(=O)c3c(Cl)cccc3Cl)cc2s1 | 0.15 (≈ 0.318 µM) | – |
| CCNC(=O)Nc1nc2ccc(NC(=O)c3c(Cl)cccc3Cl)cc2s1 | 0.032 (≈ 0.0782 µM) | – |
| O=C(Nc1nc2ccc(N/C(S)=N/c3ccccc3OC(F)(F)F)cc2s1)C1CCCCC1 | 2.3 (≈ 4.65 µM) | – |
| O=C(Nc1nc2ccc(NC(=S)Nc3ccc4c(c3)OCCO4)cc2s1)C1CCCCC1 | 1.6 (≈ 3.41 µM) | – |
| CCC(C)(C)C(=O)Nc1ccc2nc(NC(=O)C3CCCCC3)sc2c1 | 1 (≈ 2.68 µM) | – |
| CC(C)COC(=O)Nc1ccc2nc(NC(=O)C3CCCCC3)sc2c1 | 0.72 (≈ 1.92 µM) | – |
| Cc1ccc(C(=O)Nc2ccc3nc(NC(=O)C4CCCCC4)sc3c2)cc1 | 5.1 (≈ 13 µM) | – |
| O=C(Nc1ccc2nc(NC(=O)C3CCCCC3)sc2c1)c1cccc(Oc2ccccc2)c1 | > 4 | – |
| COCCOC(=O)Nc1nc2ccc(NC(=O)c3c(Cl)cccc3Cl)cc2s1 | 0.011 (≈ 0.025 µM) | – |
| CC(=O)Nc1nc2ccc(NC(=O)c3c(Cl)cccc3Cl)cc2s1 | 0.6 (≈ 1.58 µM) | – |
| COc1ccccc1Nc1nc2ccc(NC(=O)c3c(Cl)cccc3Cl)cc2s1 | > 7.2 | – |
| Cc1cc(C(=O)Nc2ccc3nc(NC(=O)C4CCCCC4)sc3c2)n(C)n1 | 0.12 (≈ 0.302 µM) | – |
| Cn1nccc1C(=O)Nc1ccc2nc(NC(=O)C3CCCCC3)sc2c1 | 0.58 (≈ 1.51 µM) | – |
| CCCCOc1ccc(S(=O)(=O)Nc2ccc3nc(NC(=O)C4CCCCC4)sc3c2)cc1 | 0.75 (≈ 1.54 µM) | – |
| O=C(Nc1ccc2nc(NC(=O)C3CCC3)sc2c1)c1c(Cl)cccc1Cl | 0.013 (≈ 0.0309 µM) | – |
| CCCCCCNC(=O)Nc1nc2ccc(NC(=O)c3c(Cl)cccc3Cl)cc2s1 | 0.29 (≈ 0.623 µM) | – |
| COc1ccc(Nc2nc3ccc(NC(=O)c4c(Cl)cccc4Cl)cc3s2)cc1 | 0.87 (≈ 1.96 µM) | – |
| O=C(Nc1ccc2nc(NC(=O)C3CC3)sc2c1)c1c(Cl)cccc1Cl | 0.013 (≈ 0.032 µM) | inhibition in vivo at 5 mg/kg (Mus musculus [3]): 63%; T1/2 (Mus musculus [4]): 3.29 h; inhibition in vivo at 20 mg/kg (Mus musculus [5]): 68% |
| O=C(Nc1ccc2nc(NC(=O)C3CCCCC3)sc2c1)c1ccccc1Oc1ccccc1 | 0.1 (≈ 0.212 µM) | – |

| Compound | EC50 (WI-38 VA13) [µg/mL] | further results |
| --- | --- | --- |
| O=C(Nc1ccc2nc(NC(=O)C3CCCCC3)sc2c1)c1ccc(Br)cc1 | > 4 | – |
| N#Cc1ccc(C(=O)Nc2ccc3nc(NC(=O)C4CCCCC4)sc3c2)cc1 | 3.3 (≈ 8.16 µM) | – |
| O=C(NCCc1ccccc1)Nc1ccc2nc(NC(=O)C3CCCCC3)sc2c1 | 0.7 (≈ 1.66 µM) | – |
| O=C(Nc1nc2ccc(NC(=O)C3CCCO3)cc2s1)C1CCCCC1 (stereo not drawn) | 1.3 (≈ 3.48 µM) | – |
| COc1cccc(Nc2nc3ccc(NC(=O)c4c(Cl)cccc4Cl)cc3s2)c1 | > 7.2 | – |
| CCCCCCCC(=O)Nc1nc2ccc(NC(=O)c3c(Cl)cccc3Cl)cc2s1 | 0.18 (≈ 0.388 µM) | – |
| O=C(Nc1nc2ccc(NC(=O)c3c(Cl)cccc3Cl)cc2s1)Oc1ccccc1 | 1.1 (≈ 2.4 µM) | – |
| CC(C)COC(=O)Nc1nc2ccc(NC(=O)c3c(Cl)cccc3Cl)cc2s1 | 0.0035 (≈ 0.00798 µM) | – |
| Cc1coc(C)c1C(=O)Nc1ccc2nc(NC(=O)C3CCCCC3)sc2c1 | 2.7 (≈ 6.79 µM) | – |
| CC(C)(C)OC(=O)Nc1nc2ccc(NC(=O)c3c(Cl)cccc3Cl)cc2s1 | 0.027 (≈ 0.0616 µM) | – |
| O=C(O)CCC(=O)Nc1nc2ccc(NC(=O)c3c(Cl)cccc3Cl)cc2s1 | > 6.6 | – |
| Cc1cc(C(=O)Nc2ccc3nc(NC(=O)C4CCCCC4)sc3c2)c(C)n1C | > 6.2 | – |
| CCCC(C)C(=O)Nc1ccc2nc(NC(=O)C3CCCCC3)sc2c1 (stereo not drawn) | 0.14 (≈ 0.375 µM) | – |
| O=C(Nc1ccc2nc(NC(=O)C3CCCCC3)sc2c1)c1ccccc1F | 0.14 (≈ 0.352 µM) | – |
| O=C(Nc1ccc2nc(NC(=O)C3CCCCC3)sc2c1)c1cccnc1Cl | 0.075 (≈ 0.181 µM) | – |
| CCCCNC(=O)Nc1nc2ccc(NC(=O)c3c(Cl)cccc3Cl)cc2s1 | 0.028 (≈ 0.064 µM) | – |
| CCCOC(=O)Nc1nc2ccc(NC(=O)c3c(Cl)cccc3Cl)cc2s1 | 0.0025 (≈ 0.00589 µM) | – |
| COC(=O)Nc1nc2ccc(NC(=O)c3c(Cl)cccc3Cl)cc2s1 | 0.0095 (≈ 0.024 µM) | – |
| CCCC(=O)Nc1nc2ccc(NC(=O)c3c(Cl)cccc3Cl)cc2s1 | 0.01 (≈ 0.0245 µM) | – |
| CCOC(=O)Nc1nc2ccc(NC(=O)c3c(Cl)cccc3Cl)cc2s1 | 0.0026 (≈ 0.00634 µM) | – |
